Molecules are shown by their SMILES.

A word on the viability: it is a read-out of living cells in per cent, often relative to untreated cells. A low value points to more harm to the cells. One may read the IC50 as the point on the concentration scale where inhibition reaches its midpoint.

One data set can be described thus: MTT cell viability assay. The settings on record: human, A375 cells, Cell viability [%] @ 10 μM±SD. The class given is cell-based, human. Summed up:
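A375 cells were kept in high-glucose DMEM with 10% heat-inactivated FBS, 2 mM L-glutamine and pen/strep. Cells were seeded at 0.5×10^5/well and exposed to 10 µM test compound for 48 h at 37 °C, 5% CO₂, then given MTT. Viability = 100(x−y)/(z−y), where x, y and z are absorbance of treated, resting and untreated cells. Mean ± SD, ≥3 experiments in triplicate.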
(Tetrazolium dyes change colour on reduction, which living cells bring about.)

The target in a further data set is TDO (P1.TDO) (Homo sapiens, UniProt P48775). The data set is described as follows: IDO1 and TDO selectivity assay, P1.TDO cells. Format: cell-based. The following applies: 10 μM, 16 h. A digest of the protocol: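 Mouse mastocytoma P815-derived P1.HTR cells, stably electroporated with a human TDO plasmid and selected in puromycin, grown in IMDM with 1 mM glutamine and penicillin/streptomycin, used at ≤10th passage. Cells incubated 16 h with 10 μM test compound; DMSO vehicle as control. Supernatant L-Kyn measured by HPLC-UV (C18 column) against a calibration curve, detection limit 0.05 μM. Triplicate.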
Chain of TDO (P1.TDO) (P48775 whole entry): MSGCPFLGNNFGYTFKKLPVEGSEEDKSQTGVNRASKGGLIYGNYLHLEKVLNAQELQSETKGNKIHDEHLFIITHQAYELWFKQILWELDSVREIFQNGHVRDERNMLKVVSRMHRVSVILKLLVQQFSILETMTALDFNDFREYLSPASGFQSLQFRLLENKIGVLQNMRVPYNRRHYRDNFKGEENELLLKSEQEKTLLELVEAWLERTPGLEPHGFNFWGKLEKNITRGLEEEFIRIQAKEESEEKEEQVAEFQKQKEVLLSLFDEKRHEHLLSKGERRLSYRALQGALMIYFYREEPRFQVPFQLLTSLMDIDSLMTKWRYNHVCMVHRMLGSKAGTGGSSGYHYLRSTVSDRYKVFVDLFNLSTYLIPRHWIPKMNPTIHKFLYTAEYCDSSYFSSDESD

The target of a further data set is IDO1 (Homo sapiens, UniProt P14902). The experiment in a line: Cellular IDO1 inhibition. The class given is cell-based. The settings on record: IC50±SD [μM], A375 cell line, IFN-γ, 48 h. A digest of the protocol: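 A375 cells (0.5×10^5/well) were grown overnight, then given test compound (serial dilutions 0.01–30 µM, or single 10 µM) with human IFN-γ (500 U/mL final) and 0.1% DMSO for 48 h. Medium was deproteinized with 20% CCl₃COOH. L-Kyn was quantified by C18 HPLC at 330 nm against a calibration curve; % inhibition was taken versus basal levels. IC50s came from concentration-response curves, ≥3 experiments in triplicate.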
Chain of IDO1 (P14902 whole entry): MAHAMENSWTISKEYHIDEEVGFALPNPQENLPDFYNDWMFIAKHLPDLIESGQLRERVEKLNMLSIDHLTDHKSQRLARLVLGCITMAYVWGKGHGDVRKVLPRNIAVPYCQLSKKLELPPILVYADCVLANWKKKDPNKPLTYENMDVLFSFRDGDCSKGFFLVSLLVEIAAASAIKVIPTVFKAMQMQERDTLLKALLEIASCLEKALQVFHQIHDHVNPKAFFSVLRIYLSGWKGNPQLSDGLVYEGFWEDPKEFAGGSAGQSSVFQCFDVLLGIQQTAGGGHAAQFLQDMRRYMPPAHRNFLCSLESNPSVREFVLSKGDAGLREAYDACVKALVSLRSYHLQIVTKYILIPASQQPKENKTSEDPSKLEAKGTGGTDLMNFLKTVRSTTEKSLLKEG

Data set [1] can be described thus: In vitro metabolic stability in rat liver S9 fraction. The following applies: rat liver S9 with NADPH, 5 μM substrate, 37 °C. Format: in vitro ADME. A digest of the protocol:
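Pooled male Sprague Dawley rat liver S9 (1.5 mg/mL final protein) was used in 50 mM Tris pH 7.4 with 3.3 mM MgCl₂, 1.3 mM β-NADP, 3.3 mM glucose 6-phosphate, 0.4 U/mL G6PDH and 1% acetonitrile. Test compound was 5 µM, shaken 60 min at 37 °C. Controls lacked S9 or cofactors. Reactions were stopped with ice-cold acetonitrile and centrifuged; residual substrate was measured.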

Data set [2] relates to CYP (aminopyrine N-demethylase activity). The data set is described as follows: CYP inhibition: aminopyrine N-demethylase assay in rat liver microsomes. The following applies: rat liver microsomes, 1, 10 and 100 μM. Format: in vitro ADME. Summed up: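 Aminopyrine N-demethylation by rat liver microsomes, with inhibition read as the […] after aminopyrine incubation. Ketoconazole served as the reference CYP inhibitor.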

In “MTT cell viability assay”, `COc1ccc(-c2ccc(F)c(C(=O)NCc3nnc4ccc(Cl)cn34)c2)cc1OC` [Compound 32, N‐((6‐Chloro‐[1,2,4]triazolo[4,3‐a]pyridin‐3‐yl)methyl)‐4‐fluoro‐3′,4′‐dimethoxy‐[1,1′‐biphenyl]‐3‐carboxamide] showed a viability at 48 h, 10 μM of 98 ± 9.3%.

Take `Cc1ccccc1-c1ccc(F)c(C(=O)NCc2nnc3ccc(C(F)(F)F)cn23)c1` [Compound 20, 4‐Fluoro‐2′‐methyl‐N‐((6‐(trifluoromethyl)‐[1,2,4]triazolo[4,3‐a]pyridin‐3‐yl)methyl)‐[1,1′‐biphenyl]‐3‐carboxamide]: the viability at 48 h, 10 μM in “MTT cell viability assay” stood at 100%.

In the case of `Cc1ccc(-c2ccc(F)c(C(=O)NCc3nnc4ccc(C(F)(F)F)cn34)c2)cc1C` [Compound 24, 4‐Fluoro‐3′,4′‐dimethyl‐N‐((6‐(trifluoromethyl)‐[1,2,4]triazolo[4,3‐a]pyridin‐3‐yl)methyl)‐[1,1′‐biphenyl]‐3‐carboxamide], the viability at 48 h, 10 μM in “MTT cell viability assay” came out at 95 ± 7.2%. Besides, the “Kyn levels in P1.TDO cells” value on TDO (P1.TDO) is “not able to induce a reduction of Kyn levels in P1.TDO”. This molecule came in with an IC50 on IDO1 of 2 ± 0.3 µM. Moreover, the “Residual peak area after RLS9 incubation (60 min)” value (shortened to “Residual peak area”) in data set [1] is listed as “higher than 99%”.

For `O=C(NCc1nnc2ccc(C(F)(F)F)cn12)c1cc(-c2ccc(F)cc2)ccc1F` [Compound 18, 4,4′‐Difluoro‐N‐((6‐(trifluoromethyl)‐[1,2,4]triazolo[4,3‐a]pyridin‐3‐yl)methyl)‐[1,1′‐biphenyl]‐3‐carboxamide], the viability at 48 h, 10 μM in the data set “MTT cell viability assay” worked out at 88 ± 16.8%.

The molecule `O=C(NCc1nnc2ccccn12)c1cccc2cn[nH]c12` [Compound 42, N‐([1,2,4]Triazolo[4,3‐a]pyridin‐3‐ylmethyl)‐1H‐indazole‐7‐carboxamide] registered a viability at 48 h, 10 μM in the data set “MTT cell viability assay” of 100%.

With `O=C(NCc1nnc2ccc(C(F)(F)F)cn12)c1c(F)ccc(Cl)c1Cl` [Compound 15, 2,3‐Dichloro‐6‐fluoro‐N‐((6‐(trifluoromethyl)‐[1,2,4]triazolo[4,3‐a]pyridin‐3‐yl)methyl)benzamide], the viability at 48 h, 10 μM in the data set “MTT cell viability assay” was 100 ± 0.7%.

In “MTT cell viability assay”, `COc1cc(F)c(C(=O)NCc2nnc3ccc(C(F)(F)F)cn23)c(F)c1` [Compound 16, 2,6‐Difluoro‐4‐methoxy‐N‐((6‐(trifluoromethyl)‐[1,2,4]triazolo[4,3‐a]pyridin‐3‐yl)methyl)benzamide] registered a viability at 48 h, 10 μM of 100 ± 5.2%.

Regarding `COc1cc(C)c(C(=O)NCc2nnc3ccc4ccccc4n23)c(C)c1` [Compound 39, N‐([1,2,4]Triazolo[4,3‐a]quinolin‐1‐ylmethyl)‐4‐methoxy‐2,6‐dimethylbenzamide], the viability at 48 h, 10 μM in the data set “MTT cell viability assay” is 94 ± 6.3%. Also, on TDO (P1.TDO), the “Kyn levels in P1.TDO cells” value was “not able to induce a reduction of Kyn levels in P1.TDO”. In addition, the IC50 against IDO1 stood at 1.8 ± 0.2 µM. In addition, the “Residual peak area” value in data set [1] is “higher than 99%”.

Molecule `O=C(NCc1nnc2ccc3ccccc3n12)c1cccc2cn[nH]c12` [Compound 37, N‐([1,2,4]Triazolo[4,3‐a]quinolin‐1‐ylmethyl)‐1H‐indazole‐7‐carboxamide] gave a viability at 48 h, 10 μM in the data set “MTT cell viability assay” of 100 ± 4.1%. Besides, the IC50 at IDO1 is 6.9 ± 0.8 µM.

In the data set “MTT cell viability assay”, `N#Cc1ccc(-c2ccc(F)c(C(=O)NCc3nnc4ccc(C(F)(F)F)cn34)c2)cc1` [Compound 19, 4′‐Cyano‐4‐fluoro‐N‐((6‐(trifluoromethyl)‐[1,2,4]triazolo[4,3‐a]pyridin‐3‐yl)methyl)‐[1,1′‐biphenyl]‐3‐carboxamide] came in with a viability at 48 h, 10 μM of 97 ± 2.1%.

Molecule `Cc1ccc(Br)c(C)c1C(=O)NCc1nnc2ccc(C(F)(F)F)cn12` [Compound 14, 3‐Bromo‐2,6‐dimethyl‐N‐((6‐(trifluoromethyl)‐[1,2,4]triazolo[4,3‐a]pyridin‐3‐yl)methyl)benzamide] had a viability at 48 h, 10 μM in the data set “MTT cell viability assay” of 100%.

Regarding `CC(=O)N1CCN(c2ccc(OCC3COC(Cn4ccnc4)(c4ccc(Cl)cc4Cl)O3)cc2)CC1` (centres unmarked) [ketoconazole, reference compound], in data set [2], the “CYP inhibition (aminopyrine N-demethylase activity)” value (from here on “CYP inhibition”) was “strong inhibition of CYP”.

`COc1ccc(-c2ccc(F)c(C(=O)NCc3nnc4ccc5ccccc5n34)c2)cc1` [Compound 40, N‐([1,2,4]triazolo[4,3‐a]quinolin‐1‐ylmethyl)‐4‐fluoro‐4′‐methoxy‐[1,1′‐biphenyl]‐3‐carboxamide]: the viability at 48 h, 10 μM in the data set “MTT cell viability assay” amounted to 97 ± 3.8%. The same molecule showed an IC50 at IDO1 of 3.4 ± 0.3 µM. In data set [1], the “Residual peak area” value is on record as “higher than 99%”.

In the case of `COc1ccc(-c2ccc(F)c(C(=O)NCc3nnc4ccc(C(F)(F)F)cn34)c2)cc1` [Compound 21, 4‐Fluoro‐4′‐methoxy‐N‐((6‐(trifluoromethyl)‐[1,2,4]triazolo[4,3‐a]pyridin‐3‐yl)methyl)‐[1,1′‐biphenyl]‐3‐carboxamide], in “MTT cell viability assay”, the viability at 48 h, 10 μM was found to be 78 ± 4.2%.

For `Cc1ccc(-c2cccc(C(=O)NCc3nnc4ccc(C(F)(F)F)cn34)c2)cc1` [Compound 22, 4′‐Methyl‐N‐((6‐(trifluoromethyl)‐[1,2,4]triazolo[4,3‐a]pyridin‐3‐yl)methyl)‐[1,1′‐biphenyl]‐3‐carboxamide], in the data set “MTT cell viability assay”, the viability at 48 h, 10 μM came out at 93 ± 9.8%.

Consider `O=C(NCc1nnc2ccc(Cl)cn12)c1cccc2cn[nH]c12` [Compound 30, N‐((6‐Chloro‐[1,2,4]triazolo[4,3‐a]pyridin‐3‐yl)methyl)‐1H‐indazole‐7‐carboxamide], for which the viability at 48 h, 10 μM in the data set “MTT cell viability assay” was 98 ± 7.4%.

In turn, `O=C(NCc1nnc2ccc(C(F)(F)F)cn12)c1cc(Br)c(O)cc1O` [Compound 13, 5‐Bromo‐2,4‐dihydroxy‐N‐((6‐(trifluoromethyl)‐[1,2,4]triazolo[4,3‐a]pyridin‐3‐yl)methyl)benzamide] returned a viability at 48 h, 10 μM in the data set “MTT cell viability assay” of 94 ± 2.8%.

In turn, `COc1ccc(-c2ccc(F)c(C(=O)NCc3nnc4ccc(C(F)(F)F)cn34)c2)cc1OC` [Compound 25, 4‐Fluoro‐3′,4′‐dimethoxy‐N‐((6‐(trifluoromethyl)‐[1,2,4]triazolo[4,3‐a]pyridin‐3‐yl)methyl)‐[1,1′‐biphenyl]‐3‐carboxamide] showed a viability at 48 h, 10 μM in “MTT cell viability assay” of 94 ± 2.1%. The “CYP inhibition” value in data set [2] was “low inhibition at 10 and 100 μM”. The “Kyn levels in P1.TDO cells” value on TDO (P1.TDO) is “not able to induce a reduction of Kyn levels in P1.TDO”. The molecule further gave an IC50 on IDO1 of 1.4 ± 0.5 µM. In data set [1], the “Residual peak area” value was “higher than 99%”.

As to `O=C(NCc1cccc2ccccc12)c1cccc2cn[nH]c12` [Compound 44, N‐(Naphthalen‐1‐ylmethyl)‐1H‐indazole‐7‐carboxamide], in “MTT cell viability assay”, the viability at 48 h, 10 μM came to 99 ± 1%.

As to `O=C(NCc1nnc2ccc3ccccc3n12)c1ccc(O)c(Br)c1` [Compound 38, N‐([1,2,4]Triazolo[4,3‐a]quinolin‐1‐ylmethyl)‐3‐bromo‐4‐hydroxybenzamide], the viability at 48 h, 10 μM in “MTT cell viability assay” is 95 ± 7.1%. For the same molecule, in data set [2], the “CYP inhibition” value is listed as “did not significantly inhibit CYP at the tested concentrations”. Besides, the “Kyn levels in P1.TDO cells” value at TDO (P1.TDO) is “not able to induce a reduction of Kyn levels in P1.TDO”. Besides, half-maximal inhibition against IDO1 (IC50) was put at 0.9 ± 0.02 µM.

Consider `COc1cc(C)c(C(=O)NCc2nnc3ccc(C(F)(F)F)cn23)c(C)c1` [Compound 17, 4‐Methoxy‐2,6‐dimethyl‐N‐((6‐(trifluoromethyl)‐[1,2,4]triazolo[4,3‐a]pyridin‐3‐yl)methyl)benzamide], for which the viability at 48 h, 10 μM in the data set “MTT cell viability assay” amounted to 89 ± 9.2%.

`O=C(NCc1nnc2ccc(C(F)(F)F)cn12)c1ccc(O)c(Br)c1` [Compound 12, 3‐Bromo‐4‐hydroxy‐N‐((6‐(trifluoromethyl)‐[1,2,4]triazolo[4,3‐a]pyridin‐3‐yl)methyl)benzamide] displayed a viability at 48 h, 10 μM in “MTT cell viability assay” of 92 ± 12%.

(Values after article PMC9291769 (Chemmedchem, 2021).)
